Measurements reported in ChEMBL document CHEMBL1151702, “Using an aryl phenanthroimidazole moiety as a conjugated flexible intercalator to improve the hybridization efficiency of a triplex-forming oligonucleotide” (Bioorg Med Chem, 2008).

Columns and labels:
Type in all cases: nucleic-acid assay
[1] = system: Nucleic Acid; assay: Binding affinity to synthetic double stranded DNA D1 at 1.5 uM at pH 6.0 by thermal denaturation study
Method in brief: (§1)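 Parallel triplex melting: target duplex assembled from strands at 1.0 µM each, TFO third strand added at 1.5 µM. Buffer 20 mM sodium cacodylate, 100 mM NaCl, 10 mM MgCl₂, at the pH of the line. Samples heated to 80 °C for 5 min, cooled to 5 °C and held 30 min. Absorbance read at 260 nm while heating at 1.0 °C/min; Tm taken as the first-derivative maximum.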

[2] = system: Nucleic Acid; assay: Binding affinity to synthetic double stranded DNA D1 at 1.5 uM at pH 5.0 by thermal denaturation study; method in brief: as §1
[3] = system: Nucleic Acid; assay: Binding affinity to synthetic double stranded DNA D4 at 1.5 uM at pH 6.0 by thermal denaturation study; method in brief: as §1
[4] = system: Nucleic Acid; assay: Binding affinity to synthetic oligonucleotide ON19 at 1.0 uM at pH 7.2 by thermal denaturation study
Method in brief: (§2)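 Duplex melting: complementary strands at 1.0 µM each in 20 mM sodium cacodylate, 100 mM NaCl, 10 mM MgCl₂, at the pH of the line. Annealed at 80 °C for 5 min, then cooled to 5 °C and held 30 min. UV absorbance read at 260 nm with heating at 1.0 °C/min; Tm is the maximum of the first-derivative curve.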

[5] = system: Nucleic Acid; assay: Binding affinity to synthetic double stranded DNA D3 at 1.5 uM at pH 6.0 by thermal denaturation study; method in brief: as §1
[6] = system: Nucleic Acid; assay: Binding affinity to synthetic oligonucleotide ON19 at 1.0 uM at pH 6.0 by thermal denaturation study; method in brief: as §2
[7] = system: Nucleic Acid; assay: Binding affinity to synthetic double stranded DNA D2 at 1.5 uM at pH 6.0 by thermal denaturation study; method in brief: as §1
[8] = system: Nucleic Acid; assay: Binding affinity to synthetic double stranded DNA D1 at 1.5 uM at pH 7.2 by thermal denaturation study; method in brief: as §1
[9] = system: Nucleic Acid; assay: Binding affinity to synthetic oligonucleotide ON18 at 1.0 uM at pH 6.0 by thermal denaturation study; method in brief: as §2
[10] = system: Nucleic Acid; assay: Binding affinity to synthetic oligonucleotide ON20 at 1.0 uM at pH 7.0 by thermal denaturation study
Method in brief: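 DNA/RNA antiparallel duplex: each strand at 1.0 µM in 10 mM sodium phosphate, 140 mM NaCl, 1 mM EDTA, pH 7.0. Heated to 80 °C for 5 min, cooled to 5 °C and held 30 min. Absorbance followed at 260 nm during a 1.0 °C/min temperature ramp; Tm is the first-derivative maximum.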

Tm [1] [°C] | Tm [2] [°C] | Tm [3] [°C] | Tm [4] [°C] | Tm [5] [°C] | Tm [6] [°C] | Tm [7] [°C] | Tm [8] [°C] | Tm [9] [°C] | Tm [10] [°C] | SMILES
10.5 | 33 |  |  |  |  |  |  |  |  | Cc1cn([C@H]2C[C@H](OP(=O)(O)OC[C@H]3O[C@@H](n4ccc(N)nc4=O)C[C@@H]3OP(=O)(O)OC[C@H]3O[C@@H](n4cc(C)c(=O)[nH]c4=O)C[C@@H]3OP(=O)(O)OC[C@H]3O[C@@H](n4cc(C)c(=O)[nH]c4=O)C[C@@H]3OP(=O)(O)OC[C@H]3O[C@@H](n4cc(C)c(=O)[nH]c4=O)C[C@@H]3O[PH](O)(O)OC[C@H]3O[C@@H](n4cc(C)c(=O)[nH]c4=O)C[C@@H]3OP(=O)(O)OC[C@H]3O[C@@H](n4cc(C)c(=O)[nH]c4=O)C[C@@H]3OP(=O)(O)OC[C@H]3O[C@@H](n4cc(C)c(=O)[nH]c4=O)C[C@@H]3O)[C@@H](COC[C@H](CCOc3ccc(-c4ncc[nH]4)c4ccccc34)OP(=O)(O)O[C@H]3C[C@H](n4cc(C)c(=O)[nH]c4=O)O[C@@H]3COP(=O)(O)O[C@H]3C[C@H](n4cc(C)c(=O)[nH]c4=O)O[C@@H]3COP(=O)(O)O[C@H]3C[C@H](n4ccc(N)nc4=O)O[C@@H]3COP(=O)(O)O[C@H]3C[C@H](n4ccc(N)nc4=O)O[C@@H]3COP(=O)(O)O[C@H]3C[C@H](n4ccc(N)nc4=O)O[C@@H]3COP(=O)(O)O[C@H]3C[C@H](n4ccc(N)nc4=O)O[C@@H]3CO)O2)c(=O)[nH]c1=O
46.5 |  | 17.5 | 38.5 | 33.5 | 38.5 | 24 | 15 | 20.5 | 42.5 | Cc1cn([C@H]2C[C@H](OP(=O)(O)OC[C@H]3O[C@@H](n4ccc(N)nc4=O)C[C@@H]3OP(=O)(O)OC[C@H]3O[C@@H](n4cc(C)c(=O)[nH]c4=O)C[C@@H]3OP(=O)(O)O[C@@H](CCOc3ccc(-c4nc5c6ccccc6c6ccccc6c5[nH]4)c4ccccc34)COC[C@H]3O[C@@H](n4cc(C)c(=O)[nH]c4=O)C[C@@H]3OP(=O)(O)OC[C@H]3O[C@@H](n4cc(C)c(=O)[nH]c4=O)C[C@@H]3O[PH](O)(O)OC[C@H]3O[C@@H](n4cc(C)c(=O)[nH]c4=O)C[C@@H]3OP(=O)(O)OC[C@H]3O[C@@H](n4cc(C)c(=O)[nH]c4=O)C[C@@H]3OP(=O)(O)OC[C@H]3O[C@@H](n4cc(C)c(=O)[nH]c4=O)C[C@@H]3O)[C@@H](COC[C@H](CCOc3ccc(-c4nc5c6ccccc6c6ccccc6c5[nH]4)c4ccccc34)OP(=O)(O)O[C@H]3C[C@H](n4cc(C)c(=O)[nH]c4=O)O[C@@H]3COP(=O)(O)O[C@H]3C[C@H](n4cc(C)c(=O)[nH]c4=O)O[C@@H]3COP(=O)(O)O[C@H]3C[C@H](n4ccc(N)nc4=O)O[C@@H]3COP(=O)(O)O[C@H]3C[C@H](n4ccc(N)nc4=O)O[C@@H]3COP(=O)(O)O[C@H]3C[C@H](n4ccc(N)nc4=O)O[C@@H]3COP(=O)(O)O[C@H]3C[C@H](n4ccc(N)nc4=O)O[C@@H]3CO)O2)c(=O)[nH]c1=O
51.5 |  | 42 | 50.5 | 37 | 49 | 35.5 | 37 | 37.5 | 49.5 | Cc1cn([C@H]2C[C@H](OP(=O)(O)OC[C@H]3O[C@@H](n4ccc(N)nc4=O)C[C@@H]3OP(=O)(O)OC[C@H]3O[C@@H](n4cc(C)c(=O)[nH]c4=O)C[C@@H]3OP(=O)(O)O[C@@H](CCOc3ccc(-c4nc5c6ccccc6c6ccccc6c5[nH]4)cc3)COC[C@H]3O[C@@H](n4cc(C)c(=O)[nH]c4=O)C[C@@H]3OP(=O)(O)OC[C@H]3O[C@@H](n4cc(C)c(=O)[nH]c4=O)C[C@@H]3O[PH](O)(O)OC[C@H]3O[C@@H](n4cc(C)c(=O)[nH]c4=O)C[C@@H]3OP(=O)(O)OC[C@H]3O[C@@H](n4cc(C)c(=O)[nH]c4=O)C[C@@H]3OP(=O)(O)OC[C@H]3O[C@@H](n4cc(C)c(=O)[nH]c4=O)C[C@@H]3O)[C@@H](COC[C@H](CCOc3ccc(-c4nc5c6ccccc6c6ccccc6c5[nH]4)cc3)OP(=O)(O)O[C@H]3C[C@H](n4cc(C)c(=O)[nH]c4=O)O[C@@H]3COP(=O)(O)O[C@H]3C[C@H](n4cc(C)c(=O)[nH]c4=O)O[C@@H]3COP(=O)(O)O[C@H]3C[C@H](n4ccc(N)nc4=O)O[C@@H]3COP(=O)(O)O[C@H]3C[C@H](n4ccc(N)nc4=O)O[C@@H]3COP(=O)(O)O[C@H]3C[C@H](n4ccc(N)nc4=O)O[C@@H]3COP(=O)(O)O[C@H]3C[C@H](n4ccc(N)nc4=O)O[C@@H]3CO)O2)c(=O)[nH]c1=O
48.5 |  | 35.5 | 51 | 33 | 51 | 30.5 | 33.5 | 31.5 | 53 | Cc1cn([C@H]2C[C@H](OP(=O)(O)OC[C@H]3O[C@@H](n4cc(C)c(=O)[nH]c4=O)C[C@@H]3O[PH](O)(O)OC[C@H]3O[C@@H](n4cc(C)c(=O)[nH]c4=O)C[C@@H]3OP(=O)(O)OC[C@H]3O[C@@H](n4cc(C)c(=O)[nH]c4=O)C[C@@H]3OP(=O)(O)OC[C@H]3O[C@@H](n4cc(C)c(=O)[nH]c4=O)C[C@@H]3O)[C@@H](COC[C@H](CCOc3ccc(-c4nc5c6ccccc6c6ccccc6c5[nH]4)cc3)OP(=O)(O)O[C@H]3C[C@H](n4cc(C)c(=O)[nH]c4=O)O[C@@H]3COP(=O)(O)O[C@H]3C[C@H](n4ccc(N)nc4=O)O[C@@H]3COP(=O)(O)O[C@H]3C[C@H](n4cc(C)c(=O)[nH]c4=O)O[C@@H]3COP(=O)(O)O[C@H]3C[C@H](n4cc(C)c(=O)[nH]c4=O)O[C@@H]3COP(=O)(O)O[C@H]3C[C@H](n4cc(C)c(=O)[nH]c4=O)O[C@@H]3COP(=O)(O)O[C@H]3C[C@H](n4ccc(N)nc4=O)O[C@@H]3COP(=O)(O)O[C@H]3C[C@H](n4ccc(N)nc4=O)O[C@@H]3COP(=O)(O)O[C@H]3C[C@H](n4ccc(N)nc4=O)O[C@@H]3COP(=O)(O)O[C@H]3C[C@H](n4ccc(N)nc4=O)O[C@@H]3CO)O2)c(=O)[nH]c1=O
43.5 |  |  | 54 |  | 54 |  | 20 | 31.5 | 55.5 | Cc1cn([C@H]2C[C@H](OP(=O)(O)OC[C@H]3O[C@@H](n4cc(C)c(=O)[nH]c4=O)C[C@@H]3OP(=O)(O)OC[C@H]3O[C@@H](n4cc(C)c(=O)[nH]c4=O)C[C@@H]3OP(=O)(O)OC[C@H]3O[C@@H](n4ccc(N)nc4=O)C[C@@H]3OP(=O)(O)OC[C@H]3O[C@@H](n4cc(C)c(=O)[nH]c4=O)C[C@@H]3OP(=O)(O)OC[C@H]3O[C@@H](n4cc(C)c(=O)[nH]c4=O)C[C@@H]3OP(=O)(O)OC[C@H]3O[C@@H](n4cc(C)c(=O)[nH]c4=O)C[C@@H]3O[PH](O)(O)OC[C@H]3O[C@@H](n4cc(C)c(=O)[nH]c4=O)C[C@@H]3OP(=O)(O)OC[C@H]3O[C@@H](n4cc(C)c(=O)[nH]c4=O)C[C@@H]3OP(=O)(O)OC[C@H]3O[C@@H](n4cc(C)c(=O)[nH]c4=O)C[C@@H]3OP(=O)(O)O[C@H](CO)CCOc3ccc(-c4nc5c6ccccc6c6ccccc6c5[nH]4)cc3)[C@@H](COP(=O)(O)O[C@H]3C[C@H](n4ccc(N)nc4=O)O[C@@H]3COP(=O)(O)O[C@H]3C[C@H](n4ccc(N)nc4=O)O[C@@H]3COP(=O)(O)O[C@H]3C[C@H](n4ccc(N)nc4=O)O[C@@H]3COP(=O)(O)O[C@H]3C[C@H](n4ccc(N)nc4=O)O[C@@H]3CO)O2)c(=O)[nH]c1=O
38.5 |  | 26 | 47.5 | 22.5 | 47.5 | 21 | 18.5 | 19.5 | 49.5 | Cc1cn([C@H]2C[C@H](OP(=O)(O)OC[C@H]3O[C@@H](n4cc(C)c(=O)[nH]c4=O)C[C@@H]3O[PH](O)(O)OC[C@H]3O[C@@H](n4cc(C)c(=O)[nH]c4=O)C[C@@H]3OP(=O)(O)OC[C@H]3O[C@@H](n4cc(C)c(=O)[nH]c4=O)C[C@@H]3OP(=O)(O)OC[C@H]3O[C@@H](n4cc(C)c(=O)[nH]c4=O)C[C@@H]3O)[C@@H](COC[C@H](CCOc3ccc(-c4nc5c6ccccc6c6ccccc6c5[nH]4)c4ccccc34)OP(=O)(O)O[C@H]3C[C@H](n4cc(C)c(=O)[nH]c4=O)O[C@@H]3COP(=O)(O)O[C@H]3C[C@H](n4ccc(N)nc4=O)O[C@@H]3COP(=O)(O)O[C@H]3C[C@H](n4cc(C)c(=O)[nH]c4=O)O[C@@H]3COP(=O)(O)O[C@H]3C[C@H](n4cc(C)c(=O)[nH]c4=O)O[C@@H]3COP(=O)(O)O[C@H]3C[C@H](n4cc(C)c(=O)[nH]c4=O)O[C@@H]3COP(=O)(O)O[C@H]3C[C@H](n4ccc(N)nc4=O)O[C@@H]3COP(=O)(O)O[C@H]3C[C@H](n4ccc(N)nc4=O)O[C@@H]3COP(=O)(O)O[C@H]3C[C@H](n4ccc(N)nc4=O)O[C@@H]3COP(=O)(O)O[C@H]3C[C@H](n4ccc(N)nc4=O)O[C@@H]3CO)O2)c(=O)[nH]c1=O
